Series [1] concerns HT-29. As to the kind of experiment: Cytotoxicity against human HT-29 cells assessed as phosphorylation of CHK1 on S317 at 200 nM by Western blotting analysis. Format: functional, cell-based. The gist of the method: (§1)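 HT29 colon cells treated with gemcitabine with or without inhibitor. Protein expression was read by western blotting with 50μg protein per lane.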
In general terms: Immunoblotting shows a protein as a band on a membrane.

For series [2], the system named is HT-29. Put plainly: Antitumor activity against human HT-29 cells xenografted in CRTac:Ncr-Fox1 mouse assessed as tumor growth delay at 100 mg/kg, iv (reference value: 7.2 +/- 1.8 days). Type of series: functional. A general note: Xenograft models place foreign cells or tissue in a host animal.
Series [3] is described as follows: Toxicity in CRTac:Ncr-Fox1 mouse xenografted with human SW620 cells assessed as body weight at 100 mg/kg, iv administered for 9 days relative to control. Format: organism-based, SW-620. As to conditions: in vivo, 216 h, time 9 day.
The test system of series [4] is Mus musculus. Put plainly: In vivo inhibition of CHK1 in CRTac:Ncr-Fox1 mouse xenografted with human HT-29 cells assessed as increased phosphorylation of CDK1 on Y15 at 100 mg/kg, iv administered for 24 hrs by Western blotting analysis. Type of series: functional, organism-based. The gist of the method:
(§2)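 HT29 s.c. xenografts in female athymic nude mice. Single gemcitabine dose 100mg/kg i.v. on day 0, then one inhibitor dose 50 or 100mg/kg p.o. (DPTW vehicle) 24h later. Tumors taken 24h after the last dose, western blotted, and signals quantified by normalizing to GAPDH.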

Series [5] deals with Mus musculus. Put plainly: In vivo inhibition of CHK1 in CRTac:Ncr-Fox1 mouse xenografted with human HT-29 cells assessed as increased phosphorylation of CHK1 on S296 at 100 mg/kg, iv administered for 24 hrs by Western blotting analysis. Type of series: functional, organism-based. The gist of the method:
as §2

The test system of series [6] is Mus musculus. Put plainly: Effect on CHK1 in CRTac:Ncr-Fox1 athymic mouse xenografted with human Calu-6 cells assessed as phosphorylation of CHK1 at S345 at 100 mg/kg, iv in presence of carboplatin by Western blotting analysis. Format: functional, organism-based. The gist of the method: (§3)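 Female CRTac:Ncr-Fox1(nu) athymic mice carried s.c. Calu6 xenografts. Tumors were taken 6h after the last inhibitor dose, lysed in CHAPS buffer, and immunoblotted with GAPDH as loading control.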

The subject of series [7] is HT-29. As to the kind of experiment: Cytotoxicity against human HT-29 cells assessed as phosphorylation of CHK1 on S296 at 200 nM by Western blotting analysis. Format: functional, cell-based. The gist of the method:
as §1

A short description of series [8]: Toxicity in CRTac:Ncr-Fox1 mouse xenografted with human HT-29 cells assessed as body weight at 200 mg/kg, iv administered for 16 days relative to control. Format: organism-based. As to conditions: in vivo, 384 h, time 16 day.
For series [9], the system named is HT-29. As to the kind of experiment: Antitumor activity against human HT-29 cells xenografted in CRTac:Ncr-Fox1 mouse assessed as tumor growth delay at 100 mg/kg, iv (reference value: 8.4 +/- 1.6 days). Type of series: functional.
Series [10] deals with Mus musculus. As to the kind of experiment: In vivo inhibition of CHK1 in CRTac:Ncr-Fox1 mouse xenografted with human HT-29 cells assessed as increased phosphorylation of CHK1 on S317 at 100 mg/kg, iv administered for 24 hrs by Western blotting analysis. Type of series: functional, organism-based. The gist of the method:
as §2

In series [11] the test system is Calu-6. As to the kind of experiment: Antitumor activity against human Calu-6 cells xenografted in CRTac:Ncr-Fox1 mouse assessed as tumor growth delay time at 100 mg/kg, iv in presence of carboplatin (reference value: 6.4 +/- 2.5 days). Format: functional.
The subject of series [12] is HT-29. Put plainly: Cytotoxicity against human HT-29 cells assessed as phosphorylation of CHK1 on S280 at 200 nM by Western blotting analysis. Type of series: functional, cell-based. The gist of the method: as §1
Series [13] relates to HT-29. As to the kind of experiment: Cytotoxicity against human HT-29 cells assessed as phosphorylation of CHK1 on S345 at 200 nM by Western blotting analysis. Type of series: functional, cell-based. The gist of the method:
as §1

Series [14] has as its system HT-29. As to the kind of experiment: Antitumor activity against human HT-29 cells xenografted in CRTac:Ncr-Fox1 mouse assessed as tumor growth delay at 100 mg/kg, iv (reference value: […] +/- 5.2 days). Format: functional.
In series [15] the test system is HT-29. As to the kind of experiment: Induction of cell cycle arrest in human HT-29 cells assessed as phosphorylation of CDK1 on pY15 at 200 nM by Western blotting analysis. Format: functional, cell-based. The gist of the method:
as §1

For series [16], the system named is Mus musculus. Put plainly: Effect on CHK1 in CRTac:Ncr-Fox1 athymic mouse xenografted with human Calu-6 cells assessed as phosphorylation of CHK1 at S317 at 100 mg/kg, iv in presence of carboplatin by Western blotting analysis. Format: functional, organism-based. The gist of the method:
as §3

Series [17] relates to Mus musculus. Put plainly: Effect on CHK1 in CRTac:Ncr-Fox1 athymic mouse xenografted with human Calu-6 cells assessed as phosphorylation of CHK1 at S296 at 100 mg/kg, iv in presence of carboplatin by Western blotting analysis. Format: functional, organism-based. The gist of the method: as §3

Activity calls are given as the source filed them. No cut-off for these calls is given here.

For 1 compound, Activity, Time and residual activity results are on record in ChEMBL document CHEMBL5653622 (Oncotarget, 2016).

The term residual activity denotes the activity still measured, relative to the control.

For the compound `Nc1ccn([C@@H]2O[C@H](CO)[C@@H](O)C2(F)F)c(=O)n1` [GEMCITABINE], the result in series [1], in series [4], in series [5], in series [6], in [7] and in [10] was Active. Besides, the result in [12], in series [13], in series [15], in series [16] and in series [17] was Active. The Time stood at 2.9 days in [2], 2.6 days in series [9], 0.7 days in series [11] and 0.3 days in [14]. The residual activity in [3] is 95.7%; in series [8] it was 94.2%.
